According to ChEMBL document CHEMBL3098058, “Imidazole-derived agonists for the neurotensin 1 receptor” (Bioorg Med Chem Lett, 2014):
pEC50, pKi: −log10 of the molar value. Values after ≈ are worked out from the molar mass of the structure shown. One block for each compound: values may come before it. Active and inactive are the calls of the source. The calls are words filed in the database; no cut-off is given here.

Key:
[1] = target: T1, Neurotensin receptor type 1 (Homo sapiens, UniProt P30989); assay: Ratio of EC50 for NTR1 in human U2OS cells to EC50 for NTR1 (unknown origin) expressed in CHO cells assessed as Ca2+ mobilization; assay type: functional, cell-based
Target sequence in this assay (P30989 whole entry): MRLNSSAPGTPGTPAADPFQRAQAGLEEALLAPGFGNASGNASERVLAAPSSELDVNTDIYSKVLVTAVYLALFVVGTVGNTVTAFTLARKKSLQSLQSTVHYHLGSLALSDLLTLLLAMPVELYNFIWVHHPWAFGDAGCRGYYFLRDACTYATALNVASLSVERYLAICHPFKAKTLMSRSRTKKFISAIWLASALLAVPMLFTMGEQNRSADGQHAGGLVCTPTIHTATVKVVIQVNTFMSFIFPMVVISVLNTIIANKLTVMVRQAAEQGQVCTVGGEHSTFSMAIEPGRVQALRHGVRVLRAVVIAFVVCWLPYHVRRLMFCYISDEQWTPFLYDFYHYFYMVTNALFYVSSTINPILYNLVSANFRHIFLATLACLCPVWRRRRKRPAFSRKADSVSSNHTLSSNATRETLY

[2] = target: T1, Neurotensin receptor type 1; assay: Agonist activity at NTR1 (unknown origin) at 10 uM in presence of SR142948A
Outline: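 NTR1 activation is driven by agonist at 10 μM after preincubation with a known NTR1 antagonist. Antagonist inhibition of this activation is reported as IC50.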
Target sequence in this assay (P30989 whole entry): as above

[3] = Cytotoxicity in human Fa2N-4 cells after 24 hrs; assay type: cell-based; details: fa2n-4, 24 h, read-out: LC50 (the source's name)
Outline: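 Fa2N-4 cells are immortalized human hepatocytes. Compounds were exposed for 24 hours. Readout is the LC50 (μM).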

[4] = Metabolic stability in mouse liver microsomes assessed as compound remaining at 1hr; assay type: ADME, Microsome; details: read-out: Stability
Outline: (§1)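 Compound stability in human or mouse liver homogenate/microsomes, given as % remaining at 1 hr, run in triplicate.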

[5] = Metabolic stability in human liver microsomes assessed as compound remaining at 1 hr; assay type: ADME; details: read-out: Stability; outline: as §1
[6] = Metabolic stability in human plasma assessed as compound remaining at 3 hrs; assay type: ADME, cell-free; details: read-out: Stability
[7] = Metabolic stability in mouse plasma assessed as compound remaining at 3 hrs; assay type: ADME, cell-free; details: read-out: Stability
[8] = Plasma protein binding in mouse at 10 uM; assay type: ADME, cell-free
Outline: (§2)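 Plasma protein binding in human or mouse plasma at 1 μM and 10 μM compound, given as % bound.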

[9] = Plasma protein binding in human at 10 uM; assay type: ADME, cell-free; outline: as §2
[10] = Plasma protein binding in mouse at 1 uM; assay type: ADME, cell-free; outline: as §2
[11] = Blood brain permeability of the compound at donor and acceptor pH 7.4 by PAMPA; assay type: ADME
[12] = Plasma protein binding in human at 1 uM; assay type: ADME, cell-free; outline: as §2
[13] = target: Sodium-dependent dopamine transporter (Homo sapiens, UniProt Q01959); assay: Inhibition of DAT (unknown origin)
Sodium-dependent dopamine transporter, sequence (Q01959 whole entry): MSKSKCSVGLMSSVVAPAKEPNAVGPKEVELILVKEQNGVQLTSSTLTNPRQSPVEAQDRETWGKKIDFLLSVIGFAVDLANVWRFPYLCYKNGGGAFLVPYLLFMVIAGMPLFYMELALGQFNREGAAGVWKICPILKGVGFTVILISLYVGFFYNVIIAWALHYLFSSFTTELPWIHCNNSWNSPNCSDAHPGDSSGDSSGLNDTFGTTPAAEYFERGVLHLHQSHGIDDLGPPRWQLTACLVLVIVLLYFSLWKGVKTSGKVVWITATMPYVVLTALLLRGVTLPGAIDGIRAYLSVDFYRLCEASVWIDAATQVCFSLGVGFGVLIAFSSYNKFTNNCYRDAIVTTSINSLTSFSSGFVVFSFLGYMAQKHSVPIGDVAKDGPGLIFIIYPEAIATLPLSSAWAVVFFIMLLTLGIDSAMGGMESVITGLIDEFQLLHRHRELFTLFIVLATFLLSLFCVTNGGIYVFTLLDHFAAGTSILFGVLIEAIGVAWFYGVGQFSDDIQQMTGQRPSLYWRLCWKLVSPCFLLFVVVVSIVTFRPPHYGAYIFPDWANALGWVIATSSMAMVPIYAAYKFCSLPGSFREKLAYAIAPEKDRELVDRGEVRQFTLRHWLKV

[14] = target: T1, Neurotensin receptor type 1; assay: Inhibition of NTS1 receptor (unknown origin)
Target sequence in this assay (P30989 whole entry): as the sequence (P30989 whole entry) above

[15] = Permeability of the compound at donor and acceptor pH 7.4 by PAMPA; assay type: ADME
[16] = Permeability of the compound at donor pH 6.2 and acceptor pH 7.4 by PAMPA; assay type: ADME
[17] = Permeability of the compound at donor pH 5.0 and acceptor pH 7.4 by PAMPA; assay type: ADME
[18] = Aqueous solubility of the compound in pION buffer at pH 7.4; assay type: physicochemical
[19] = Aqueous solubility of the compound in pION buffer at pH 6.2; assay type: physicochemical
[20] = Aqueous solubility of the compound in pION buffer at pH 5.0; assay type: physicochemical
[21] = target: T1, Neurotensin receptor type 1; assay: Agonist activity at NTR1 (unknown origin) expressed in CHO cells assessed as Ca2+ mobilization by Fluo-4 NW dye-based fluorescence assay relative to NT peptide; assay type: functional, cell-based
Target sequence in this assay (P30989 whole entry): as above

[22] = target: T1, Neurotensin receptor type 1; assay: Agonist activity at NTR1 (unknown origin) expressed in CHO cells assessed as Ca2+ mobilization by Fluo-4 NW dye-based fluorescence assay; assay type: functional, cell-based
Target sequence in this assay (P30989 whole entry): as above

[23] = target: T1, Neurotensin receptor type 1; assay: Agonist activity at NTR1 (unknown origin) expressed in CHO-K1 cells coexpressing coexpressing beta-arrestin/N-terminal deletion mutant of beta-galactosidase fusion protein by chemiluminescence assay relative to NT peptide; assay type: cell-based
Outline: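 PathHunter complementation in CHO-K1 cells. NTR1 is fused to the ProLink small enzyme fragment and co-expressed with a β-arrestin fusion to the N-terminal-deleted β-gal enzyme acceptor. Activation drives β-arrestin binding and β-gal fragment complementation, and enzyme activity is read by chemiluminescence.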
Target sequence in this assay (P30989 whole entry): as above

[24] = target: T1, Neurotensin receptor type 1; assay: Agonist activity at NTR1 (unknown origin) expressed in CHO-K1 cells coexpressing beta-arrestin/N-terminal deletion mutant of beta-galactosidase fusion protein by chemiluminescence assay; assay type: cell-based
Outline: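 DiscoveRx PathHunter format. CHO-K1 cells express NTR1 fused in frame to the small ProLink β-gal fragment, stably co-expressed with β-arrestin fused to the N-terminal-deletion β-gal enzyme acceptor. Receptor activation recruits β-arrestin, which forces fragment complementation into active β-gal. The resulting enzyme activity is read by chemiluminescence. EC50 and Emax are expressed as % of NT peptide response.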
Target sequence in this assay (P30989 whole entry, looked up, change not shown): as the sequence (P30989 whole entry) above

[25] = target: G-protein coupled receptor 35 (Homo sapiens, UniProt Q9HC97); assay: Agonist activity at GPR35 in human U2OS cells after 1 hr by beta-arrestin GFP reporter gene assay; assay type: cell-based
G-protein coupled receptor 35, sequence (Q9HC97 whole entry): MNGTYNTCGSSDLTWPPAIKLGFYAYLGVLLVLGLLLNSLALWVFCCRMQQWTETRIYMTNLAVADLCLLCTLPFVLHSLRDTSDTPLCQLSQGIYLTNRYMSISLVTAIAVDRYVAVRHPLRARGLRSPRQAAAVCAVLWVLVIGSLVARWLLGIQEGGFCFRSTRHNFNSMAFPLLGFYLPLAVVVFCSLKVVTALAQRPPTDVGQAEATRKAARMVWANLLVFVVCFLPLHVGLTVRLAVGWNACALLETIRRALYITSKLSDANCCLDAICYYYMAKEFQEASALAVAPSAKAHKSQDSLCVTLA
Outline: (§3)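 High-content imaging in U2OS cells expressing the receptor of interest (NTR1, NTR2 or GPR35) plus a β-arrestin fluorescent reporter. The read-out is the location of the receptor–arrestin complex after receptor activation.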

[26] = target: Neurotensin receptor type 2 (Homo sapiens, UniProt O95665); assay: Agonist activity at NTR2 in human U2OS cells after 1 hr by beta-arrestin GFP reporter gene assay; assay type: cell-based; outline: as §3
Neurotensin receptor type 2, sequence (O95665 whole entry): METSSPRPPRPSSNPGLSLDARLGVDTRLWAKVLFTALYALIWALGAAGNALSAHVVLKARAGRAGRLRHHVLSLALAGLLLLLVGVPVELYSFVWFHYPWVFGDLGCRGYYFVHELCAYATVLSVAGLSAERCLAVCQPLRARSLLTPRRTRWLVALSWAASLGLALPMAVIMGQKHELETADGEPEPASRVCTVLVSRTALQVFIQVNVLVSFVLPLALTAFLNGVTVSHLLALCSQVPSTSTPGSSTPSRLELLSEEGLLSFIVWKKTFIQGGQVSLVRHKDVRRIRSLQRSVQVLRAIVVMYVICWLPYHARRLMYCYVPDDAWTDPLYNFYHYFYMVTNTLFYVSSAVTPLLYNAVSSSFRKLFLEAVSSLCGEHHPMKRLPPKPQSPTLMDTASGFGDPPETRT

[27] = target: T1, Neurotensin receptor type 1; assay: Agonist activity at NTR1 in human U2OS cells after 1 hr by beta-arrestin GFP reporter gene assay relative to NT peptide; assay type: cell-based
Outline: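 U2OS cells expressing NTR1 and a fluorescent β-arrestin reporter, imaged by high-content imaging of receptor–arrestin complex location after activation. EC50 and Emax are calculated relative to the efficacy of NT peptide at a saturating 100 nM.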

[28] = target: T1, Neurotensin receptor type 1; assay: Agonist activity at NTR1 in human U2OS cells after 1 hr by beta-arrestin GFP reporter gene assay; assay type: cell-based; outline: as §3
Mu-type opioid receptor = Mu-type opioid receptor (Homo sapiens, UniProt P35372); assay: Inhibition of MOR (unknown origin)
Mu-type opioid receptor, sequence (P35372 whole entry): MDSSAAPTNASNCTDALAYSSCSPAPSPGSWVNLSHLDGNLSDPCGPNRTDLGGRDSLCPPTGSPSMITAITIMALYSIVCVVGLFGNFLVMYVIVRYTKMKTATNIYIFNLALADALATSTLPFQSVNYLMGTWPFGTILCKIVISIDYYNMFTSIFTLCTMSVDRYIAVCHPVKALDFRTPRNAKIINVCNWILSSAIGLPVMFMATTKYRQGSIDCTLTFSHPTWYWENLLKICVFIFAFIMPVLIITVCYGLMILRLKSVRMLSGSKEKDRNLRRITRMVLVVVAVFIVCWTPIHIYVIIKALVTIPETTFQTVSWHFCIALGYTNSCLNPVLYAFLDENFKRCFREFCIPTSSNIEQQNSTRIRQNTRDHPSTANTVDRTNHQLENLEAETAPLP

[29] = target: Delta-type opioid receptor (Homo sapiens, UniProt P41143); assay: Inhibition of DOR (unknown origin)
Delta-type opioid receptor, sequence (P41143 whole entry): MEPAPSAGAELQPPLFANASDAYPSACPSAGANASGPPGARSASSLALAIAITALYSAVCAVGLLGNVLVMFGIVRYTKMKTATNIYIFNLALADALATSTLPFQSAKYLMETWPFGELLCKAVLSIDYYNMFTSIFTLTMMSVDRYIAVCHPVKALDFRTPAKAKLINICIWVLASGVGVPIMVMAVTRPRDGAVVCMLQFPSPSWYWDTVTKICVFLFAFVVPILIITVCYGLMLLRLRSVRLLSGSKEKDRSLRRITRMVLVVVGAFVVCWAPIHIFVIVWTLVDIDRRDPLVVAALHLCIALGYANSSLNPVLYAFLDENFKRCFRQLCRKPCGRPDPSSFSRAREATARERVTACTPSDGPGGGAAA

Compound: COc1cccc(OC)c1-c1nc(C(=O)N[C@@H](CC(C)C)C(=O)O)cn1-c1ccnc2cc(Cl)ccc12
Ratio EC50 [1]: 5 | Activity [2]: inactive | CC50 [3]: > 50 µM | remaining at 1 h [4]: 59% | remaining at 1 h [5]: 100% | remaining at 3 h [6]: 100% | remaining at 3 h [7]: 100% | PPB [8]: 91.4% | PPB [9]: 98.7% | PPB [10]: 92.2% | permeability [11]: 1.2 ×10⁻⁶ cm/s | PPB [12]: 98.7% | pKi [13]: < 5.00 | pKi [14]: 5.00 | permeability [15]: 6 ×10⁻⁶ cm/s | permeability [16]: 17 ×10⁻⁶ cm/s | permeability [17]: 363 ×10⁻⁶ cm/s | solubility [18]: > 99 µM | solubility [19]: > 99 µM | solubility [20]: > 99 µM | Emax [21]: 93% | pEC50 [22]: 6.53 | Emax [23]: 100% | pEC50 [24]: 5.21 | pEC50 [25]: < 4.40 | pEC50 [26]: < 4.10 | Emax [27]: 79% | pEC50 [28]: 5.70

Emax [27]: 80% | pEC50 [28]: 5.28
Compound: CC(C)C[C@H](NC(=O)c1cn(-c2ccnc3cc(Cl)ccc23)c(-c2c(Cl)cccc2Cl)n1)C(=O)O

Emax [27]: 100% | pEC50 [28]: 4.51
Compound: COc1cccc(OC)c1-c1cc(C(=O)NC2(C(=O)O)C3CC4CC(C3)CC2C4)nn1-c1ccnc2cc(Cl)ccc12 (stereo not drawn) [REMINERTANT]

pEC50 [28]: < 4.10
Compound: CC(C)C[C@H](NC(=O)c1cn(-c2ccncc2)c(-c2ccccc2)n1)C(=O)O

pEC50 [28]: < 4.10
Compound: CC(C)C[C@H](NC(=O)c1cn(-c2ccnc3ccccc23)c(-c2ccccc2)n1)C(=O)O

Emax [27]: 59% | pEC50 [28]: 5.42
Compound: COc1cccc(OC)c1-c1nc(C(=O)N[C@@H](CC(C)C)C(=O)O)cn1-c1ccnc2ccccc12

Emax [27]: 100% | pEC50 [28]: 4.34
Compound: COc1cccc(OC)c1-c1nc(C(=O)NC2(C(=O)O)C3CC4CC(C3)CC2C4)cn1-c1ccnc2cc(Cl)ccc12 (stereo not drawn)

pEC50 [28]: < 4.10
Compound: COc1cccc(OC)c1-c1nc(C(=O)N[C@@H](CC(C)C)C(=O)O)cn1-c1ccc(C)cc1

Compound: COc1cccc(OC)c1-c1cc(C(=O)N[C@@H](CC(C)C)C(=O)O)nn1-c1ccnc2cc(Cl)ccc12
Ratio EC50 [1]: 5 | pKi (Mu-type opioid receptor): 5.47 | pKi [29]: 5.28 | CC50 [3]: > 50 µM | remaining at 1 h [4]: 46% | remaining at 1 h [5]: 76% | remaining at 3 h [6]: 88.9% | remaining at 3 h [7]: 70.7% | PPB [8]: 97.1% | PPB [9]: 99.7% | PPB [10]: 96.6% | permeability [11]: 4.8 ×10⁻⁶ cm/s | PPB [12]: 99.6% | pKi [13]: < 5.00 | pKi [14]: 5.48 | permeability [16]: 725 ×10⁻⁶ cm/s | permeability [17]: 1270 ×10⁻⁶ cm/s | solubility [18]: > 296 µM | solubility [19]: > 296 µM | solubility [20]: 113 µM (≈ 59.1 µg/mL) | pEC50 [22]: > 6.81 | pEC50 [24]: < 4.48 | pEC50 [25]: < 4.40 | pEC50 [26]: < 4.10 | Emax [27]: 100%

Emax [27]: 100% | pEC50 [28]: 4.14
Compound: CC(C)C[C@H](NC(=O)c1cn(-c2ccnc3cc(Cl)ccc23)c(-c2ccccc2)n1)C(=O)O

Compound: COc1cccc(OC)c1-c1nc(C(=O)N[C@@H](CC(C)C)C(=O)O)cn1-c1cccc2ccccc12
CC50 [3]: > 50 µM | remaining at 1 h [4]: 76% | remaining at 1 h [5]: 100% | remaining at 3 h [6]: 76% | remaining at 3 h [7]: 76% | PPB [8]: 95.4% | PPB [9]: 98% | PPB [10]: 96.4% | permeability [11]: 1.1 ×10⁻⁶ cm/s | PPB [12]: 97.9% | permeability [15]: 12 ×10⁻⁶ cm/s | permeability [16]: 145 ×10⁻⁶ cm/s | permeability [17]: 953 ×10⁻⁶ cm/s | solubility [18]: > 297 µM | solubility [19]: > 297 µM | solubility [20]: 247 µM (≈ 120 µg/mL) | Emax [27]: 93% | pEC50 [28]: 5.64

Emax [27]: 50% | pEC50 [28]: 5.03
Compound: COc1cccc(OC)c1-c1nc(C(=O)N[C@H](CC(C)C)C(=O)O)cn1-c1ccnc2cc(Cl)ccc12

pEC50 [28]: < 4.10
Compound: COc1cccc(OC)c1-c1cc(C(=O)NC2(C(=O)O)C3CC4CC(C3)CC2C4)nn1-c1ccc(C(=O)N(C)CCCN(C)C)cc1C(C)C (stereo not drawn)

pEC50 [28]: < 4.10
Compound: COc1ccccc1-c1nc(C(=O)N[C@@H](CC(C)C)C(=O)O)cn1-c1ccnc2ccccc12

Emax [27]: 98% | pEC50 [28]: 6.01
Compound: COc1ccccc1-c1cc(C(=O)N[C@H](CC(C)C)C(=O)O)nn1-c1ccnc2cc(Cl)ccc12

Emax [27]: 78% | pEC50 [28]: 5.04
Compound: Cc1cccc(C)c1-c1nc(C(=O)N[C@@H](CC(C)C)C(=O)O)cn1-c1ccnc2cc(Cl)ccc12

pEC50 [28]: < 4.10
Compound: COc1ccccc1-c1nc(C(=O)N[C@@H](CC(C)C)C(=O)O)cn1-c1ccncc1

Emax [27]: 100% | pEC50 [28]: 4.25
Compound: COc1ccccc1-c1nc(C(=O)N[C@@H](CC(C)C)C(=O)O)cn1-c1ccnc2cc(Cl)ccc12

Emax [27]: 100% | pEC50 [28]: 4.18
Compound: COc1cccc(OC)c1-c1nc(C(=O)N[C@@H](CC(C)C)C(=O)O)cn1-c1ccncc1

pEC50 [28]: < 4.10
Compound: COc1ccc(-c2nc(C(=O)N[C@@H](CC(C)C)C(=O)O)cn2-c2ccnc3cc(Cl)ccc23)c(OC)c1
